pIC50: −log10 of the molar value.
Tests used:
Integrin alpha-V/beta-5 = Integrin alpha-V/beta-5 (Homo sapiens, UniProt P06756+P18084); assay: Displacement of [125I]echistatin from human integrin alphaVbeta5; type: protein-complex assay
In short: (§1)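 Solid-phase competition binding to αvβ3 and αvβ5 purified from human placenta. Receptors coated overnight at 4 °C (αvβ3 at 500 ng/mL, αvβ5 at 1000 ng/mL) in Tris pH 7.4 buffer with Ca2+, Mg2+ and Mn2+, then blocked with 1% BSA. [125I]echistatin used at 0.05 nM (αvβ3) or 0.1 nM (αvβ5) against test compound from 100 μM to 0.01 nM. Incubation 3 h at room temperature, in triplicate. Nonspecific binding defined with 1 μM unlabeled echistatin. IC50 taken as 50% inhibition of radioligand binding.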

Integrin alpha-V/beta-3 = Integrin alpha-V/beta-3 (Homo sapiens, UniProt P05106+P06756); assay: Displacement of [125I]echistatin from human integrin alphaVbeta3; type: protein-complex assay; in short: as §1
Chain of Integrin alpha-V/beta-3 (P05106 27-788 limits assumed): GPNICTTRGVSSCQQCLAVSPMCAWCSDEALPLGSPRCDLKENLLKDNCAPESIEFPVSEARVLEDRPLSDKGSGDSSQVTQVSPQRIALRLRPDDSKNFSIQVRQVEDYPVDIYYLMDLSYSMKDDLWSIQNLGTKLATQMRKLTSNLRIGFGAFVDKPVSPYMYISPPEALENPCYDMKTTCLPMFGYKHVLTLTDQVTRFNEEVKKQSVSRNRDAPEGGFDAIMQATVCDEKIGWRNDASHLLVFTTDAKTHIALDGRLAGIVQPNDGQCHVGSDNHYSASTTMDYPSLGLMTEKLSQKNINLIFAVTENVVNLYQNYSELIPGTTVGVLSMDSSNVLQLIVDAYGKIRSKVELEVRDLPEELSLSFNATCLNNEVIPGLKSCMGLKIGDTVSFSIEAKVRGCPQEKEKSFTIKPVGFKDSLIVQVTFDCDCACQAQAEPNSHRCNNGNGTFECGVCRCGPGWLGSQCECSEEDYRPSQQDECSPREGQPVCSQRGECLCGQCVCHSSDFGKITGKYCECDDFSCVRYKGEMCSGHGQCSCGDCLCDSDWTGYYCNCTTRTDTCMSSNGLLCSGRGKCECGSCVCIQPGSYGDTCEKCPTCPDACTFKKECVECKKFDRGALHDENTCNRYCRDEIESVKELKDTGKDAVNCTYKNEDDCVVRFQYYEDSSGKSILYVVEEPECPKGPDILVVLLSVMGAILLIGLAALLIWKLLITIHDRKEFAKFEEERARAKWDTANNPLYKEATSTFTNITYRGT
Chain of Integrin alpha-V/beta-3 (P06756 31-889 limits assumed): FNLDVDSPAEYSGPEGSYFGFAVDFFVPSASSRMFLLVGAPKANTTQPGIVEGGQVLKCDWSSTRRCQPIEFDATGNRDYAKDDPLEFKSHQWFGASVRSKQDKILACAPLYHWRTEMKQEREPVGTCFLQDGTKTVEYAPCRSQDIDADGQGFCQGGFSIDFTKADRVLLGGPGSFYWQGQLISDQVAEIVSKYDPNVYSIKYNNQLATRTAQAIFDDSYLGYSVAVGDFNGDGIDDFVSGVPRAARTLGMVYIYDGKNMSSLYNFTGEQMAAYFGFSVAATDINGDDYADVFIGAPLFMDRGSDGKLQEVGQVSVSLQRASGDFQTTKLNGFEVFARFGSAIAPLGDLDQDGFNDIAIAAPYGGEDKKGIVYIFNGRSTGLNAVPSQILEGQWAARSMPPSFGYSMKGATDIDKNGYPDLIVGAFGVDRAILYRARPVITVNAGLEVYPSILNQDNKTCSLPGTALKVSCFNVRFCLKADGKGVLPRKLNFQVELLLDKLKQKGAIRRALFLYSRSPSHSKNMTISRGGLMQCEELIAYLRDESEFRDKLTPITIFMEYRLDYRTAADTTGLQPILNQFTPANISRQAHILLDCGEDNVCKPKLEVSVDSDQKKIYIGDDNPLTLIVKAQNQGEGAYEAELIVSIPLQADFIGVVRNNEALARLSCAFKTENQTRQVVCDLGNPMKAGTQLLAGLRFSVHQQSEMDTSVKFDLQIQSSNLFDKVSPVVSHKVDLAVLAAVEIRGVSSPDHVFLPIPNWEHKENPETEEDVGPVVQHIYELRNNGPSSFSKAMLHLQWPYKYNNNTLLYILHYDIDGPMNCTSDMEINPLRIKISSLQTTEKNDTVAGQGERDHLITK
Chain of Integrin alpha-V/beta-3 (P06756 891-1048 limits assumed): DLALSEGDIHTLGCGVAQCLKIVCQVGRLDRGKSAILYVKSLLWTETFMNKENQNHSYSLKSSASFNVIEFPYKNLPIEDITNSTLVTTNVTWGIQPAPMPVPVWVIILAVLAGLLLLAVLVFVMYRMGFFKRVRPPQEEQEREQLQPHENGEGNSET

Chain of Integrin alpha-V/beta-5 (P06756 31-889 limits assumed): as the sequence (P06756 31-889 limits assumed) above
Chain of Integrin alpha-V/beta-5 (P06756 891-1048 limits assumed): as the sequence (P06756 891-1048 limits assumed) above
Chain of Integrin alpha-V/beta-5 (P18084 24-799 limits assumed): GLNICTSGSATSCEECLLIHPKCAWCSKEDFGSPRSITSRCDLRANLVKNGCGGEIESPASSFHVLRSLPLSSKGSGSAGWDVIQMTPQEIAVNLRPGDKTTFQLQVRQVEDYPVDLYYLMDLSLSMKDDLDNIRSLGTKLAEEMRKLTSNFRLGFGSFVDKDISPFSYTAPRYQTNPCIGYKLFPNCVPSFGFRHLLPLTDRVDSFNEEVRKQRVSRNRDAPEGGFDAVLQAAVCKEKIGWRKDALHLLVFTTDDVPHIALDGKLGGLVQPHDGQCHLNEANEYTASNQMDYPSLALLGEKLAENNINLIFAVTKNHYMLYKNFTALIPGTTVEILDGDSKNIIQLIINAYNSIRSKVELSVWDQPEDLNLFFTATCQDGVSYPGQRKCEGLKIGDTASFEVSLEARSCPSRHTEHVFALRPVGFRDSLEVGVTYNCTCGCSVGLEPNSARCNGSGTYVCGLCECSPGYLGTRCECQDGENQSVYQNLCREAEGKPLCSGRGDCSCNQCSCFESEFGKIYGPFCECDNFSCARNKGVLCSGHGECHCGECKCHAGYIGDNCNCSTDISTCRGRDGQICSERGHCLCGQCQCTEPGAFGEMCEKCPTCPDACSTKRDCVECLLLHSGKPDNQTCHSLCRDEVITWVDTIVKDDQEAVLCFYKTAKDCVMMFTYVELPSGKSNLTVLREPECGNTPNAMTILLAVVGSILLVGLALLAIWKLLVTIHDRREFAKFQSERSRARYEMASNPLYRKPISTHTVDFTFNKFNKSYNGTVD

Structure (SMILES) | pIC50 (Integrin alpha-V/beta-5) | pIC50 (Integrin alpha-V/beta-3)
NC(N)=NCc1cn(CC(=O)N(CC(=O)O)c2ccccc2)nn1 | < 5.00 | < 5.00
N=C(N)NCCc1cn(CC(=O)N(CC(=O)O)c2ccccc2)nn1 | < 5.00 | < 5.00
NC(N)=NCCCc1cn(CC(=O)N(CC(=O)O)c2ccccc2)nn1 | < 5.00 | < 5.00
N=C(N)N1CCN(CCc2cn(CC(=O)N(CC(=O)O)c3ccccc3)nn2)CC1 | < 5.00 | < 5.00

Source: ChEMBL document CHEMBL1255570, “Click-chemistry-derived triazole ligands of arginine-glycine-aspartate (RGD) integrins with a broad capacity to inhibit adhesion of melanoma cells and both in vitro and in vivo angiogenesis” (J Med Chem, 2010)
